Activity calls are given as the source filed them. No cut-off for these calls is given here.
Tests used:
[1] = Lipid accumulation ratio of the compound; format: physicochemical
Procedure, shortened: (§1)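 VAR taken as antilog of calculated log D7.4 minus calculated log D5.2. log D from log P and pKa values measured potentiometrically at 25°C in 0.15 M KCl (n-octanol/0.15 M KCl partitioning). LAR calculated by an earlier published procedure.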

[2] = Toxicity in human RBC assessed as hemolysis at 50 uM; format: cell-based; conditions: erythrocyte
Procedure, shortened: (§2)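 Human RBC at 5% Htc in PBS-glucose held 2 h at 37°C with a range of compound concentrations, alone or with 10 μM FP. Cells spun down; hemolysis read as A412 of released Hb in supernatant. Five experiments in triplicate.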

[3] = Distribution coefficient, log D of the compound at pH 7.4; format: physicochemical; conditions: octanol/water
[4] = Toxicity in human RBC assessed as potentiation of ferriprotoporphyrin 9-induced hemolysis at 50 uM after 2hrs in presence of 10 uM; format: cell-based; conditions: erythrocyte; procedure, shortened: as §2
Erythrocyte = assay: Induction of denaturation of hemoglobin in human RBC in acidic condition assessed as denatured hemoglobin level per millimitre of packed RBC; format: functional
Procedure, shortened: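 Fitch-Russell method: intact RBC from 50 μl packed cells brought to 10 ml in 150 mM sodium acetate pH 5.0, held 90 min at 39°C with or without compound at 100 μM. Pellets spun at 3,500 × g, washed thrice in acetate, dissolved in 10 mM Tris-HCl, 2.5% SDS, 0.2 N NaOH; denatured Hb taken as FP from A412 minus A700.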

[5] = Vacuolar accumulation ratio of the compound at pH 5.2; format: ADME; procedure, shortened: as §1
[6] = Toxicity in human RBC assessed as hemolysis pretreated at 50 uM for 30 mins followed by washing and incubated with 40 uM ferriprotoporphyrin 9 for 2hrs; format: cell-based; conditions: erythrocyte
Procedure, shortened: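 RBC exposed 30 min to 50 μM compound, washed, then held 2 h with 40 μM FP; hemolysis read from supernatant Hb at A412.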

Plasmodium falciparum [7] = assay: Antiplasmodial activity against chloroquine-susceptible Plasmodium falciparum D10; format: functional, organism-based
Plasmodium falciparum [8] = assay: Antiplasmodial activity against chloroquine-resistant Plasmodium falciparum W2; format: functional, organism-based
[9] = Drug uptake in human RBC at 50 uM in absence of 10 um ferriprotoporphyrin 9; format: ADME, cell-based; conditions: erythrocyte
Procedure, shortened: (§3)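 Washed human RBC given 50 μM compound for 30 min at 37°C, with or without 10 μM FP. Total uptake and membrane-bound fraction measured fluorimetrically after washing and CHCl3-1 N HCl extraction. One representative experiment in triplicate.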

Plasmodium falciparum [10] = assay: Resistance index, ratio of IC50 for chloroquine-resistant Plasmodium falciparum W2 to IC50 for chloroquine-susceptible Plasmodium falciparum D10; format: functional
[11] = Octanol-water partition coefficient, log P of the compound; format: physicochemical
Homo sapiens [12] = organism: Homo sapiens; assay: Binding affinity to normal human RBC membrane in presence of 15% hematocrit by fluorimetric method
Procedure, shortened: (§4)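 Human A+ RBC (citrate-phosphate-dextrose, ≤10 days), washed in cold PBS, held at 15% Htc in PBS-5 mM glucose. Incubation with compound (10 to 50 μM, 50 μM for parasitized comparisons) 30 min at 37°C. Normal RBC or D10/W2-parasitized RBC at 4,0% parasitemia. Cells pelleted, washed free of unbound drug, extracted into CHCl3-1 N HCl, quinoline read by fluorescence.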

[13] = Drug uptake in human RBC at 50 uM in presence of 10 um ferriprotoporphyrin 9; format: ADME, cell-based; conditions: erythrocyte; procedure, shortened: as §3
[14] = Toxicity in human RBC assessed as hemolysis at 50 uM at 40 degC in presence of 10 uM ferriprotoporphyrin 9; format: cell-based, Erythrocyte; conditions: human red blood cells (RBC), read-out: Activity
Procedure, shortened: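 Hemolysis assay as for the 37°C format (5% Htc RBC, PBS-glucose, 2 h, 10 μM FP, supernatant A412 read-out), but run at 40°C.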

[15] = Inhibition of beta-hematin formation by BHIA assay; format: functional
Ferriprotoporphyrin IX = assay: Binding affinity to ferriprotoporphyrin 9sassessed as quenching of Soret band in presence of 40% DMSO-10 mM sodium phosphate buffer at pH 6.0
Procedure, shortened: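 Heme (FP, fresh stock in 0.02 N NaOH diluted in PBS) at 15 μM final in 10 mM sodium phosphate pH 6.0 with 40% DMSO, compound added at 1 to 200 μM; absorption spectra read after 2 min, Soret band quenching followed. Job's plot run in parallel (FP plus compound totalling 10 μM, A400 difference vs molar ratio). Three experiments in triplicate.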

Homo sapiens [16] = organism: Homo sapiens; assay: Ratio of binding affinity to human RBC membrane parasitized with Plasmodium falciparum D10 to binding affinity to normal human RBC; procedure, shortened: as §4
Homo sapiens [17] = organism: Homo sapiens; assay: Ratio of binding affinity to human RBC membrane parasitized with Plasmodium falciparum W2 to binding affinity to normal human RBC; procedure, shortened: as §4

**Q.** Which results are given for `Clc1ccc2c(N[C@H]3CCCN4CCCC[C@H]34)ccnc2c1`?
**A.** Ratio [1]: 490; Activity [2]: Non-toxic; logD [3]: 2.69; Activity [4]: Toxic; Activity (Erythrocyte): Active; Ratio [5]: 14900; Activity [6]: Non-toxic; IC50 (Plasmodium falciparum [7]): 24.2 nM; IC90 (Plasmodium falciparum [7]): 35.1 nM; IC50 (Plasmodium falciparum [8]): 21.3 nM; IC90 (Plasmodium falciparum [8]): 33.1 nM; Drug uptake [9]: 18%; Ratio IC50 (Plasmodium falciparum [10]): 0.88; logP [11]: 4.57; Activity (Homo sapiens [12]): Dose-dependent effect; Drug uptake [13]: 50%; hemolysis at 50 µM [14]: 50%; IC50 [15]: 1.12 equiv; inhibition [15]: Dose-dependent effect; Activity (Ferriprotoporphyrin IX): Active; Ratio (Homo sapiens [16]): 2; Ratio (Homo sapiens [17]): 1.5

**Q.** For `Clc1ccc2c(NC[C@@H]3CCCN4CCCC[C@H]34)ccnc2c1`, which Ratio [1] is on record?
**A.** 182

**Q.** And the Activity [2]?
**A.** Non-toxic

**Q.** What about the logD [3] of the same molecule?
**A.** 2.26

**Q.** And the Activity [4]?
**A.** Toxic

**Q.** What about the Activity (Erythrocyte) of the same molecule?
**A.** Active

**Q.** And the Ratio [5]?
**A.** 22600

**Q.** What about the Activity [6] of the same molecule?
**A.** Non-toxic

**Q.** And the IC50 (Plasmodium falciparum [7])?
**A.** 26.4 nM

**Q.** And the IC90 (Plasmodium falciparum [7])?
**A.** 34.3 nM

**Q.** And the IC50 (Plasmodium falciparum [8])?
**A.** 41.8 nM

**Q.** And the IC90 (Plasmodium falciparum [8])?
**A.** 54.9 nM

**Q.** What about the Drug uptake [9] of the same molecule?
**A.** 18%

**Q.** What about the “Ratio IC50” value (Plasmodium falciparum [10]) of the same molecule?
**A.** 1.59

**Q.** And the logP [11]?
**A.** 4.94

**Q.** What about the Activity (Homo sapiens [12]) of the same molecule?
**A.** Dose-dependent effect

**Q.** What about the Drug uptake [13] of the same molecule?
**A.** 50%

**Q.** And the hemolysis at 50 µM [14]?
**A.** 28%

**Q.** And the IC50 [15]?
**A.** 1.52 equiv

**Q.** What about the inhibition [15] of the same molecule?
**A.** Dose-dependent effect

**Q.** What about the Activity (Ferriprotoporphyrin IX) of the same molecule?
**A.** Active

**Q.** What about the Ratio (Homo sapiens [16]) of the same molecule?
**A.** 1.5

**Q.** And the Ratio (Homo sapiens [17])?
**A.** 2

**Q.** Which Activity [2] does the source give for `CCN(CC)CCCC(C)Nc1ccnc2cc(Cl)ccc12` (stereo not drawn) [CHLOROQUINE] here?
**A.** Non-toxic

**Q.** And the Activity [4]?
**A.** Toxic

**Q.** What about the Activity (Erythrocyte) of the same molecule?
**A.** 40 nmol/h

**Q.** What about the Activity [6] of the same molecule?
**A.** Non-toxic

**Q.** And the IC90 (Plasmodium falciparum [7])?
**A.** 44.6 nM

**Q.** What about the IC90 (Plasmodium falciparum [8]) of the same molecule?
**A.** 441 nM

**Q.** And the Drug uptake [9]?
**A.** 10%

**Q.** What about the Activity (Homo sapiens [12]) of the same molecule?
**A.** Dose-dependent effect

**Q.** And the hemolysis at 50 µM [14]?
**A.** 84%
